2 compounds from ChEMBL document CHEMBL3352791, “Thioaryl naphthylmethanone oxime ether analogs as novel anticancer agents” (J Med Chem, 2014) can be followed below.

Assay [1] has as its system MCF7. Nature of the assay: Cell cycle arrest in human […] cells assessed as accumulation at subG1 phase at 2.5 uM by propidium iodide staining by FACS analysis (reference value: 0.1%). The assay is classed as functional. (In general: In flow cytometry, cells or beads pass a laser one at a time.)
In assay [2] the target is Induced myeloid leukemia cell differentiation protein Mcl-1 (Homo sapiens) (UniProt Q07820). Nature of the assay: Inhibition of basal level Mcl1 phosphorylation in human MDA-MB-231 cells at 1 uM by ELISA. The assay is classed as cell-based.
Sequence of Induced myeloid leukemia cell differentiation protein Mcl-1 (Homo sapiens) (Q07820 whole entry): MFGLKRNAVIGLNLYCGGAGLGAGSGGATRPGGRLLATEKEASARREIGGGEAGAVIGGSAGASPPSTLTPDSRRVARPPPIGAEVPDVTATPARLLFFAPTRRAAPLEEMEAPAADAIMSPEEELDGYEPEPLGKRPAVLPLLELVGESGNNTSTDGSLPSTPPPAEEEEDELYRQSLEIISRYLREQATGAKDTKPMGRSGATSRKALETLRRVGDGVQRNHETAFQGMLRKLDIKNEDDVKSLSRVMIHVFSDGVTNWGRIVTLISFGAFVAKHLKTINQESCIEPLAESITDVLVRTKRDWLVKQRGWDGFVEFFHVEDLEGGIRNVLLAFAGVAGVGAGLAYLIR
In assay [3] the test system is MDA-MB-231. As to the kind of experiment: Induction of PTEN expression in human MDA-MB-231 cells at 1 uM after 24 hrs by qPCR analysis. The assay is classed as functional, cell-based. The gist of the method: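 qPCR on MDA-MB-231 cells treated with 1µM compound; GAPDH as internal control.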
Assay [4] relates to MCF7. Nature of the assay: Inhibition of VEGF expression in human MCF7 cells at 5 uM by ELISA. The assay is classed as functional, cell-based. (In general: An ELISA detects its analyte on a solid surface through an enzyme-linked reagent.)
The subject of assay [5] is MDA-MB-231. Nature of the assay: Induction of apoptosis in human […] cells assessed as caspase 9 activation at 2.5 to 7.5 uM by Caspase-Glo assay. The class given is functional, cell-based. In short, it runs like this: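 Caspase-8, -9 and -3 activities measured with Caspase-Glo 8, 9 and 3 kits; mean ± SEM from three independent experiments.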

Active and inactive are the calls of the source. The calls are words filed in the database; no cut-off is given here.

Consider `CCN(CC)CCO/N=C(\c1ccc(SC)cc1)c1cccc2ccccc12.O=C(O)C(=O)O`, for which the Activity in the assay on MCF7 [1] is on record as 0.4%.
Regarding `CCN(CC)CCO/N=C(\c1ccc(SC)cc1)c1cccc2ccccc12`, the inhibition entry in assay [2] was “Active”. Also, the outcome with MDA-MB-231 [3] and in the assay on MDA-MB-231 [5] was Active. Further, in the assay on MCF7 [4], the inhibition result is “inactive”.
